Series [1] can be described thus: Compound was evaluated for the ionization constant (pKa) by using potentiometric titration (ionization of end group). The format is physicochemical. In outline:
(§1)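 Potentiometric titration of the hydrochloride salt with water as solvent.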

The nature of series [2]: Compound was evaluated for the ionization constant (pKa) by using potentiometric titration (ionization of imidazole group). The series is classed as physicochemical. In outline: as §1
Series [3] deals with Histamine H2 receptor (Cavia porcellus) (UniProt P47747). Kind of series: Evaluated in vitro for histamine H2 receptor antagonist activity by using histamine-stimulated chronotropic response of the guinea pig atrium. The format is functional, tissue-based. The conditions noted are these: Cardiac atrium. In a few lines:
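A cumulative histamine concentration–response curve (rate) was then repeated with successive antagonist concentrations, each pre-incubated 30 min. Dose ratios compared histamine concentrations giving half-maximal stimulation with and without antagonist.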

For the next series, the system named is Rattus norvegicus. Kind of series: Compound was evaluated in vivo for the gastric antisecretory activity in the lumen perfused stomach of the anesthetized rat after iv administration. The format is functional. In a few lines: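 Male Sprague–Dawley rats (250 g) were anesthetized with urethane (1 g/kg) and given a lumen-perfused stomach preparation. Acid secretion was driven by constant i.v. histamine infusion [1 mg/(kg h)]. ED50 was taken from the regression line of percent inhibition of acid output.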

Histamine H2 receptor (Cavia porcellus), sequence (P47747 whole entry): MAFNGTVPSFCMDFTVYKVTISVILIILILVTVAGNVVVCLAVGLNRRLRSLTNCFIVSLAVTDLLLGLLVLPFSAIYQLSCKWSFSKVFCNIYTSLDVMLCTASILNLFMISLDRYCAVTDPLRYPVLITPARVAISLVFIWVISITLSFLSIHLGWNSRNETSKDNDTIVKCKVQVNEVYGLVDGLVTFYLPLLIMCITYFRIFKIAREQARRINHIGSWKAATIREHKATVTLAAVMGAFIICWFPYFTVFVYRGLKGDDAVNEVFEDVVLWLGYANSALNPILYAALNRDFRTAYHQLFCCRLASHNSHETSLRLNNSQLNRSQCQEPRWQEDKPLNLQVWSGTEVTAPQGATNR

Take `NCCc1c[nH]cn1` [HISTAMINE]: the pKa in series [1] turned out to be 9.81; in series [2] it was 6.07.

`C/N=C(/N)Nc1cccc(-c2c[nH]cn2)c1.Cl`: the Kb in series [3] was found to be 4400 nM. In the series on Rattus norvegicus, this molecule showed an ED50 of 3.6 mg/kg.

For `CC(C)/N=C/Nc1ccc(-c2c[nH]cn2)cc1.Cl`, the pKa came to 8.88 in series [1] and 5.58 in series [2]. Moreover, the Kb in series [3] worked out at 24 nM. Also, in the series with Rattus norvegicus, the ED50 came out at 0.019 mg/kg.

As for `Cl.N=C(N)c1cccc(-c2c[nH]cn2)c1`, in series [3], the Kb stood at 7200 nM. This molecule came in with an ED50 with Rattus norvegicus of 10 mg/kg.

With `CCC/N=C/Nc1ccc(-c2c[nH]cn2)cc1.Cl`, the Kb in series [3] turned out to be 32 nM. Further, in the series with Rattus norvegicus, it took a dose of 0.011 mg/kg to reach the 50% effect level (ED50).

Molecule `CNC(=N)c1cccc(-c2c[nH]cn2)c1.Cl` returned a Kb in series [3] of 8700 nM. Besides, the 50% effect level in the series on Rattus norvegicus (ED50) was put at a dose of 3.5 mg/kg.

With `C=CC/N=C/Nc1ccc(-c2c[nH]cn2)cc1.O=C(O)/C=C/C(=O)O`, in series [3], the Kb was 13 nM. Moreover, the ED50 with Rattus norvegicus is 0.024 mg/kg.

`CN/C(=N\CCSCc1nc[nH]c1C)NC#N` [CIMETIDINE] displayed a pKa in series [1] of -0.4. In the series with Rattus norvegicus, the ED50 came out at 0.56 mg/kg.

`Cl.N=C(N)Nc1cccc(-c2c[nH]cn2)c1` had a Kb in series [3] of 5500 nM. The molecule further registered an ED50 in the series on Rattus norvegicus of 3.2 mg/kg.

In turn, `CC/N=C/Nc1ccc(-c2c[nH]cn2)cc1.Cl` had a Kb in series [3] of 19 nM. In the series with Rattus norvegicus, this molecule yielded an ED50 of 0.02 mg/kg.

`CC(C)C/N=C/Nc1ccc(-c2c[nH]cn2)cc1.Cl` returned a Kb in series [3] of 69 nM. The 50% effect level with Rattus norvegicus (ED50) was put at a dose of 0.026 mg/kg.

Take `CC(C)(C)/N=C/Nc1ccc(-c2c[nH]cn2)cc1.O=S(=O)(O)O`: the 50% effective dose (ED50) with Rattus norvegicus is 0.017 mg/kg.

As for `C/N=C\Nc1ccc(-c2c[nH]cn2)cc1.Cl`, the Kb in series [3] was 1200 nM. Further, in the series on Rattus norvegicus, it took a dose of 1.1 mg/kg to reach the 50% effect level (ED50).

Usually pKa stands for the negative logarithm of the acid dissociation constant. Lower therefore signals a group that gives up its proton readily. The term Kb denotes the equilibrium dissociation constant of an antagonist, usually derived from a functional assay. For orientation: ED50 means the midpoint of the dose-response relation. Lower therefore signals an effect at a small dose.

Source of the values: ChEMBL document CHEMBL1122591, “(Imidazolylphenyl)formamidines. A structurally novel class of potent histamine H2 receptor antagonists” (J Med Chem, 1984).
